Like-named read-outs stand apart in the source and are kept apart here. Marks after values point to notes of the source that are not given here.
How the values were obtained:
cytochrome P450 (CYP) 3A = settings: cited from earlier work
[1] = healthy volunteers, cited from earlier work
[2] = 300‐mg dose (capsule); mean ± SD; study 15L‐CL‐002; cited from earlier work
[3] = type: in vivo, human
Outline: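 Healthy men (n = 6) got one fasted oral 200 mg dose of 14C-labelled test compound (1.8 MBq) in water with 8% hydroxypropyl-β-cyclodextrin. Urine and feces were collected for 8 days. Expired air was sampled predose to 72 h and trapped in 1 N hyamine hydroxide with phenolphthalein. Urine and feces were homogenized, and radioactivity was read by liquid scintillation. Urinary parent was measured by LC-MS/MS. CL_R = Ae/AUC over the largest common quantifiable interval.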

[4] = subjects with moderate hepatic impairment; cited from earlier work
[5] = type: in vivo, human; remark: listed apart in the source
Outline: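 Six healthy men were dosed fasted, orally, once at 200 mg of 14C-labelled test compound (1.8 MBq) in water with 8% hydroxypropyl-β-cyclodextrin. Blood was drawn predose and from 15 min to 72 h, kept on ice, and spun at 1500g for 10 min at 4 °C within 30 min. Plasma radioactivity was read by liquid scintillation and parent by LC-MS/MS. Parameters were noncompartmental, with values below LLOQ set to zero.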

[6] = subjects with severe renal impairment; cited from earlier work
[7] = Safety and tolerability of single-dose amenamevir in healthy volunteers; type: in vivo, human; settings: single 200 mg dose; for subjects with treatment‐emergent AEs: 6 subjects dosed
Outline: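 Six healthy men aged 18–65 years received one fasted oral 200 mg dose and were monitored from screening through admission, discharge and a post-study visit. Adverse events were collected from spontaneous reports and non-leading questioning, coded with MedDRA v10.0, and graded for severity and treatment relation. Checks covered blood pressure, heart rate, ECG, physical examination, chemistry, hematology, urinalysis, serology and drug/alcohol screens.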

[8] = 300‐mg dose (capsule); mean ± SD; study 15L‐CL‐001; cited from earlier work
[9] = Metabolic profiling of 14C-amenamevir in plasma, urine and feces; type: in vivo, human; settings: single oral 200 mg
Outline: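 After one fasted oral 200 mg dose of 14C-labelled test compound in 8% hydroxypropyl-β-cyclodextrin, healthy men gave plasma predose and at 0.5, 1, 2, 4, 6, 8, 10 and 12 h. Urine and fecal homogenates (stored at −70 °C) were also collected. Radiochromatograms were run by HPLC for all matrices. Urine and fecal metabolites were identified by LC-MS/MS.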

[10] = single 300‐mg (capsule) dose, day 1 of administration; study 15L‐CL‐003; cited from earlier work
VZV = settings: preclinical studies; cited from earlier work
[11] = single oral 200 mg, n = 5, mean ± SD, 8 days of sampling
[12] = ^14C‐radioactivity in plasma, single oral 200 mg, n = 6, mean ± SD
[13] = ^14C‐radioactivity in whole blood, single oral 200 mg, n = 6, mean ± SD
[14] = ^14C‐radioactivity, single oral 200 mg

SMILES: Cc1cccc(C)c1N(CC(=O)Nc1ccc(-c2ncon2)cc1)C(=O)C1CCS(=O)(=O)CC1 [Amenamevir]
- relation to CYP3A (cytochrome P450 (CYP) 3A): both a substrate and inducer
- dose proportionality of pharmacokinetics [1]: less than dose proportional
- safety and tolerability ([1]; single doses of 5 to 2400 mg or 300 to 600 mg/day for 7 days): safe and well tolerated
- half‐life [2]: 7.85 ± 1.62 h
- peak concentration of drug in blood plasma [2]: 1093 ± 201 ng/mL
- CL renal ([3]; human, urine and plasma, po, 200 mg): 40.7 mL/min
- dose eliminated by 168 hours after the dose ([3]; single oral 200 mg): > 95%
- Ae expired air (cumulative recovery of ^14C‐radioactivity) ([3]; single oral 200 mg, N = 6, listed as 14C‐amenamevir): 0%
- Ae urine (cumulative recovery of ^14C‐radioactivity) ([3]; single oral 200 mg, N = 6, mean ± SD, 8 days of sampling): 20.6 ± 4.0%
- Ae feces (cumulative recovery of ^14C‐radioactivity) [3, 11]: 74.6 ± 3.0 ^a %
- Ae total (cumulative recovery of ^14C‐radioactivity) [3, 11]: 95.3%
- Ae total (cumulative recovery of ^14C‐radioactivity) ([3]; single oral 200 mg, n = 5, mean ± SD, 8 days of sampling, listed as 14C‐amenamevir): 95.3 ± 1.8 ^a %
- Cumulative Aelast (amenamevir excreted into urine) ([3]; unchanged amenamevir in urine by LC‐MS/MS, single oral 200 mg, N = 6, mean ± SD): 20.9 ± 5.5 mg
- pharmacokinetic profile in moderate hepatic impairment [4]: not significantly altered
- AUCinf [5, 12]: 10,997 ± 2530 ng · h/mL
- AUClast [5, 12]: 10,076 ± 2912 ng · h/mL
- Cmax [5, 12]: 1041 ± 324 ng/mL
- t½ [5, 12]: 8.03 ± 0.81 h
- tmax ([5]; ^14C‐radioactivity in plasma, single oral 200 mg, n = 6, median (range)): 1.00 (1.00–3.02) hours
- AUCinf [5, 13]: 10,425 ± 2265 ng · h/mL
- AUClast [5, 13]: 8530 ± 2263 ng·h/mL
- Cmax [5, 13]: 919 ± 284 ng/mL
- t½ [5, 13]: 9.19 ± 2.13 h
- tmax ([5]; ^14C‐radioactivity in whole blood, single oral 200 mg, n = 6, median (range)): 1.00 (1.00–2.00) hours
- Whole blood:plasma ratio of AUCinf [5, 14]: 0.951
- Whole blood:plasma ratio of AUClast [5, 14]: 0.852
- Whole blood:plasma ratio of Cmax [5, 14]: 0.885
- AUC(0-inf) ([5]; human, plasma, po, 200 mg): 8820 ± 2510 ng·h/mL
- AUC(0-t) ([5]; human, plasma, po, 200 mg): 8690 ± 2490 ng·h/mL
- Cmax ([5]; human, plasma, po, 200 mg): 1020 ± 404 ng/mL
- half-life ([5]; human, plasma, po, 200 mg): 7.65 ± 0.49 h
- tmax ([5]; human, plasma, po, 200 mg): 1.5 h
- renal clearance in severe renal impairment [6]: reduced renal clearance
- clinical laboratory evaluations, vital signs, electrocardiogram recordings [7]: No clinically important abnormalities
- deaths, serious AEs, or AEs resulting in discontinuation [7]: No deaths, serious AEs, or AEs resulting in discontinuation were reported
- subjects with treatment‐emergent AEs [7]: 3
- subjects with treatment‐emergent AEs ([7]; listed as amenamevir): Three
- severity of AEs ([7]; all 3 AEs): mild
- safety and tolerability ([7]; healthy male subjects, n = 6): safe and well tolerated
- half‐life [8]: 6.88 ± 0.56 h
- peak concentration of drug in blood plasma [8]: 1040 ± 264 ng/mL
- share of the administered dose in feces ([9]; feces 0 to 72 hours after the dose): < 0.1%
- share of the total radioactivity in plasma ([9]; plasma samples 0.5 to 12 hours after the dose): 80%
- share of the total radioactivity excreted in urine ([9]; urine 0–48 hours after the dose): approximately 55%
- drug excreted in the urine [10]: 11.07%
- renal clearance [10]: 2.45 L/h
- activity against VZV compared with acyclovir and valacyclovir (VZV): more potent than acyclovir and valacyclovir

— article PMC6619336 (Clinical Pharmacology in Drug Development, 2018)
